Holding throughout (format): functional, cell-based
The nature of experiment [1]: Antiproliferative activity against human NB4 cells assessed as cell growth inhibition after 48 hrs by XTT assay. Particulars: NB-4, 48 h. Summed up: (§1)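 NB4 grown in RPMI 1640 with 10% FBS and penicillin/streptomycin, A549 and MCF-7 in DMEM, all at 37 °C and 5% CO2. Cells seeded at 1.5∙10⁴ (NB4) or 1.0∙10⁴ (A549, MCF-7) per well. Adherent lines dosed 24 h after plating, NB4 shortly after. Triplicate concentrations from 0.1 to 100, DMSO control at 0.5% v/v. After 48 h exposure, XTT added for 2 h. A450 minus A690 read, GI50 reported with SE.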

The subject of a further experiment is A549. The experiment is described as follows: Antiproliferative activity against human A549 cells assessed as cell growth inhibition after 48 hrs by XTT assay. Particulars: A549, 48 h. Summed up:
as §1
On the technique in general: Tetrazolium dyes change colour on reduction, which living cells bring about.

The next experiment relates to MCF7. Put plainly: Antiproliferative activity against human MCF7 cells assessed as cell growth inhibition after 48 hrs by XTT assay. To be noted: MCF7, 48 h. Summed up:
as §1

pIC50: −log10 of the molar value. Bounds are passed on as bounds.

The source of these data is ChEMBL document CHEMBL3421532, “Synthesis and antiproliferative activity of α-branched α,β-unsaturated ketones in human hematological and solid cancer cell lines” (Eur J Med Chem, 2015).

Take `C=C(C(=O)c1ccc(OC)cc1)C(OC(=O)c1ccccc1)c1ccccc1[N+](=O)[O-]` (stereo not drawn): the values for the negative-log IC50 (pIC50) (in experiment [1]; with A549; with MCF7) were 4.90, 4.34 and 4.93, respectively.

Turning to `COc1ccc(C(=O)/C(=C/c2ccc(Cl)cc2)CC(C)C)cc1`, the pIC50 (usually −log10 of the IC50, conventionally taken in molar units) in experiment [1] was 4.92; in the experiment on A549 it was below 4.00; in the experiment on MCF7, below 4.00.

`C=C(C(=O)c1ccc(OC)cc1)C(O)c1ccccc1F` (stereo not drawn): the negative logarithm of the IC50 (pIC50) in experiment [1] is 5.16; in the experiment with A549, 4.80; in the experiment on MCF7 it was 4.51.

On to `COc1ccc(C(=O)/C(=C/c2ccc(Cl)cc2Cl)CC(C)OC(C)=O)cc1` (stereo not drawn), for which the pIC50 was 4.43 in experiment [1], 4.39 in the experiment with A549 and below 4.00 with MCF7.

For `COc1ccc(C(=O)/C(=C/c2ccc([N+](=O)[O-])cc2)CN2CCOCC2)cc1`, the pIC50 in experiment [1] was 5.25; with A549 it was 4.15; with MCF7 it was 5.15.

In the case of `C=C(C(=O)c1ccc(OC)cc1)C(OC(=O)c1ccccc1)C(CC)CC` (stereo not drawn), the pIC50 was 4.89 in experiment [1], 4.45 in the experiment with A549 and 4.75 with MCF7.

Regarding `C=C(C(=O)c1ccc(OC)cc1)C(OC(=O)c1ccccc1)c1ccccc1F` (stereo not drawn), the negative logarithm of the IC50 (pIC50) in experiment [1] was 4.84; in the experiment on A549, 4.13; in the experiment on MCF7, 4.47.

In the case of `COc1ccc(C(=O)/C(=C/c2ccc(Cl)cc2Cl)CCOC(C)=O)cc1`, the negative-log IC50 (pIC50) in experiment [1] was 4.46; in the experiment with A549 it was 4.16; in the experiment with MCF7, 4.08.

Turning to `C=C(C(=O)c1ccc(OC)cc1)C(OC(=O)c1ccccc1)c1ccccc1Cl` (stereo not drawn), the pIC50 in experiment [1] was 5.07; in the experiment with A549, 4.52; with MCF7, 4.44.

As for `C=C(C(=O)c1ccc(OC)cc1)C(OC(C)=O)c1ccccc1F` (stereo not drawn), the negative-log IC50 (pIC50) in experiment [1] was 5.02; with A549, 4.17; in the experiment with MCF7 it was 4.74.

Regarding `COc1ccc(C(=O)/C(=C/c2ccc(Cl)cc2Cl)CN(C)C(=O)c2ccccc2)cc1`, the pIC50 in experiment [1] is 4.62; in the experiment on A549, 4.49; in the experiment on MCF7 it was 4.40.

For `C=C(C(=O)c1ccc(OC)cc1)C(OC(=O)c1ccccc1)c1ccc(Cl)cc1Cl` (stereo not drawn), the figures for the pIC50 (in experiment [1]; in the experiment on A549; in the experiment on MCF7) were 5.01, 4.10 and 4.57, respectively.

Consider `COc1ccc(C(=O)/C(=C/c2ccc(C(F)(F)F)cc2)CC(C)C)cc1`, for which the pIC50 is 4.90 in experiment [1], below 4.00 with A549 and below 4.00 in the experiment with MCF7.

`COc1ccc(C(=O)/C(=C/c2ccccc2F)CCOC(C)=O)cc1`: the negative logarithm of the IC50 (pIC50) (in experiment [1]; in the experiment on A549; in the experiment with MCF7) was below 4.00 each time.

Take `C=C(C(=O)c1ccc(OC)cc1)C(OC(C)=O)c1ccc([N+](=O)[O-])cc1` (stereo not drawn): the negative logarithm of the IC50 (pIC50) in experiment [1] is 4.99; in the experiment on A549 it was 4.67; in the experiment on MCF7, 5.21.

Regarding `C=C(C(=O)c1ccc(OC)cc1)C(O)c1ccc(Cl)cc1Cl` (stereo not drawn), the pIC50 was 4.58 in experiment [1], 4.15 in the experiment with A549 and 5.05 in the experiment on MCF7.

Regarding `COc1ccc(C(=O)/C(=C/c2ccc([N+](=O)[O-])cc2)CCOC(C)=O)cc1`, the negative-log IC50 (pIC50) (in experiment [1]; in the experiment on A549; in the experiment with MCF7) was below 4.00 each time.

For `C=C(C(=O)c1ccc(OC)cc1)C(OC(=O)c1ccccc1)c1ccc([N+](=O)[O-])cc1` (stereo not drawn), the pIC50 in experiment [1] was 4.88; with A549, 4.18; in the experiment with MCF7, 4.25.

As for `CCC(/C=C(\COC(C)=O)C(=O)c1ccc(OC)cc1)CC`, the pIC50 is 5.02 in experiment [1], below 4.00 in the experiment on A549 and 4.86 in the experiment on MCF7.

Turning to `COc1ccc(C(=O)/C(=C/c2ccc(Cl)cc2)CCOC(C)=O)cc1`, the negative logarithm of the IC50 (pIC50) is 4.44 in experiment [1], 4.07 with A549 and below 4.00 in the experiment on MCF7.

Take `CCC(/C=C(\CCOC(C)=O)C(=O)c1ccc(OC)cc1)CC`: the negative-log IC50 (pIC50) is 4.04 in experiment [1], below 4.00 in the experiment with A549 and below 4.00 in the experiment on MCF7.

Take `CCC(/C=C(\COC(=O)c1ccccc1)C(=O)c1ccc(OC)cc1)CC`: the values for the pIC50 (in experiment [1]; with A549; with MCF7) were 4.57, below 4.00 and 4.55, respectively.

Consider `COc1ccc(C(=O)/C(=C/c2ccc(Cl)cc2Cl)CC2CCCCC2)cc1`, for which the figures for the pIC50 (in experiment [1]; with A549; with MCF7) were 4.31, below 4.00 and below 4.00, respectively.

In the case of `CC(=O)OC/C(=C/c1ccc(Cl)cc1Cl)C(=O)c1ccccc1`, the negative logarithm of the IC50 (pIC50) was 4.90 in experiment [1], 4.13 with A549 and 4.50 with MCF7.

Turning to `C=C(C/C(=C\c1ccc(OC(=O)c2ccccc2)cc1)C(=O)c1ccccc1)C(=O)c1ccccc1`, the pIC50 in experiment [1] is 5.10; in the experiment with A549, 4.35; with MCF7, 4.21.

Turning to `C=C(C/C(=C\c1ccc(C)cc1)C(=O)c1ccccc1)C(=O)c1ccccc1`, the negative-log IC50 (pIC50) in experiment [1] was 5.12; with A549 it was 4.68; in the experiment with MCF7, 4.80.

On to `C=C(C(=O)c1ccc(OC)cc1)C(OC(C)=O)C1CCCCC1` (stereo not drawn), for which the results for the negative-log IC50 (pIC50) (in experiment [1]; with A549; in the experiment with MCF7) were 4.98, below 4.00 and 4.85, respectively.

`COc1ccc(C(=O)/C(=C/C2CCCCC2)CN(C)C(=O)c2ccccc2)cc1`: the figures for the pIC50 (in experiment [1]; in the experiment with A549; in the experiment on MCF7) were 4.49, 4.16 and 4.49, respectively.

For the compound `COc1ccc(C(=O)/C(=C/c2ccc(Cl)cc2)CC(C)OC(C)=O)cc1` (stereo not drawn), the negative logarithm of the IC50 (pIC50) is 4.21 in experiment [1], 4.14 with A549 and below 4.00 in the experiment on MCF7.

As for `COc1ccc(C(=O)/C(=C/c2ccccc2Cl)CCOC(C)=O)cc1`, the negative logarithm of the IC50 (pIC50) in experiment [1] was 4.29; in the experiment with A549, below 4.00; in the experiment with MCF7, below 4.00.

As to `COc1ccc(C(=O)/C(=C/c2c(F)c(F)c(F)c(F)c2F)CCOC(C)=O)cc1`, the pIC50 was 4.55 in experiment [1], 4.24 in the experiment on A549 and below 4.00 in the experiment on MCF7.

As for `CC(=O)OC/C(=C/c1ccccc1F)C(=O)c1ccccc1`, the pIC50 in experiment [1] was 5.08; with A549 it was 4.69; in the experiment on MCF7 it was 4.40.

With `C=C(C(=O)c1ccc(OC)cc1)C(O)c1ccccc1Cl` (stereo not drawn), the negative-log IC50 (pIC50) is 5.09 in experiment [1], 4.55 with A549 and 4.53 with MCF7.

With `COc1ccc(C(=O)/C(=C/c2ccc(Cl)cc2Cl)CC(C)C)cc1`, the negative-log IC50 (pIC50) is 4.84 in experiment [1], 4.10 in the experiment with A549 and below 4.00 with MCF7.

For `COc1ccc(C(=O)/C(=C/C2CCCCC2)COC(C)=O)cc1`, the negative logarithm of the IC50 (pIC50) in experiment [1] is 4.63; in the experiment with A549 it was 4.05; in the experiment with MCF7, 4.62.

`COc1ccc(C(=O)/C(=C/C2CCCCC2)COC(=O)c2ccccc2)cc1`: the negative logarithm of the IC50 (pIC50) is 4.99 in experiment [1], 4.44 with A549 and 4.86 with MCF7.

As for `COc1ccc(C(=O)/C(=C/c2ccc(Cl)cc2Cl)CN2CCOCC2)cc1`, the pIC50 in experiment [1] was 5.07; with A549, below 4.00; in the experiment with MCF7, 4.37.

Consider `C=C(C/C(=C\c1ccccc1)C(=O)c1ccc(OC)cc1)C(=O)c1ccc(OC)cc1`, for which the negative-log IC50 (pIC50) in experiment [1] is 5.13; with A549, 4.64; in the experiment with MCF7, 5.13.

With `COc1ccc(C(=O)/C(=C/c2c(F)c(F)c(F)c(F)c2F)CC(C)OC(C)=O)cc1` (stereo not drawn), the pIC50 is 4.31 in experiment [1], 4.04 in the experiment with A549 and below 4.00 in the experiment with MCF7.

For the compound `COc1ccc(C(=O)/C(=C/C2CCCCC2)CCOC(C)=O)cc1`, the pIC50 (in experiment [1]; in the experiment with A549; with MCF7) was below 4.00 in each case.

Regarding `COc1ccc(C(=O)/C(=C\c2ccccc2Cl)COC(=O)c2ccccc2)cc1`, the negative logarithm of the IC50 (pIC50) in experiment [1] is 4.70; in the experiment with A549, 4.28; with MCF7 it was 4.44.

`COc1ccc(C(=O)/C(=C/c2ccc(C(F)(F)F)cc2)CC2CCCCC2)cc1`: the figures for the pIC50 (in experiment [1]; with A549; in the experiment with MCF7) were 4.74, below 4.00 and below 4.00, respectively.

With `C=C(C(=O)c1ccc(OC)cc1OC)C(OC(C)=O)c1ccccc1[N+](=O)[O-]` (stereo not drawn), the pIC50 in experiment [1] is 5.06; with A549, below 4.00; with MCF7, 4.15.

`C=C(C(=O)c1ccc(OC)cc1)C(OC(C)=O)C(CC)CC` (stereo not drawn): the values for the pIC50 (in experiment [1]; in the experiment on A549; in the experiment with MCF7) were 4.93, 4.48 and 4.41, respectively.

`C=C(C(=O)c1ccc(OC)cc1)C(OC(=O)c1ccccc1)C1CCCCC1` (stereo not drawn): the negative logarithm of the IC50 (pIC50) in experiment [1] was 5.00; with A549, 4.21; with MCF7, 4.46.

`C=C(C(=O)c1ccc(OC)cc1)C(C)OC(=O)c1ccccc1` (stereo not drawn): the values for the pIC50 (in experiment [1]; in the experiment on A549; with MCF7) were 4.80, below 4.00 and 4.84, respectively.

`COc1ccc(C(=O)/C(=C/c2ccccc2F)COC(C)=O)cc1`: the pIC50 in experiment [1] was 5.09; in the experiment with A549, 4.65; in the experiment on MCF7, 4.52.

For the compound `C/C=C(\COC(=O)c1ccccc1)C(=O)c1ccc(OC)cc1`, the negative logarithm of the IC50 (pIC50) in experiment [1] is 4.79; in the experiment on A549 it was below 4.00; in the experiment with MCF7, 4.53.

For `C=C(C(=O)c1ccc(OC)cc1)C(OC(=O)c1ccccc1)c1c(F)c(F)c(F)c(F)c1F` (stereo not drawn), the figures for the pIC50 (in experiment [1]; in the experiment on A549; in the experiment with MCF7) were 4.89, 4.49 and 4.34, respectively.

Take `C=C(C/C(=C\c1ccc(C)cc1)C(=O)c1ccc(OC)cc1)C(=O)c1ccc(OC)cc1`: the pIC50 in experiment [1] is 4.94; with A549 it was 4.36; in the experiment on MCF7 it was 4.57.

For `COc1ccc(C(=O)/C(=C/C2CCCCC2)CC(C)OC(C)=O)cc1` (stereo not drawn), the results for the pIC50 (in experiment [1]; with A549; in the experiment on MCF7) were 4.48, 4.01 and below 4.00, respectively.
